Where a name gives a salt, the structure may show the parent alone.
Key:
healthy adult men = assay: Adverse events; format: in vivo, human; conditions: 8-day twice-daily instillation
Method in brief: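 Healthy adult men, 3 × 3 crossover: three 8-day phases separated by drug-free intervals of at least 5 days. One drop of test eye drop was given in both eyes twice daily (09:00, 21:00), with morning dose only on day 8. Subjects were inpatients from day −1 to day 9. AEs and ADRs were tallied as number and percentage of subjects.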

healthy volunteers = conditions: cited from earlier work; for pupil diameter after single instillation: healthy subjects, ref 37 (Lee et al.)
[1] = test system: corneal endothelial cells; format: in vivo, human; conditions: after instillation, days 1 and 8; none developed grade 3
[2] = test system: healthy adults and patients with glaucoma; conditions: cited from earlier work
[3] = test system: palpebral and bulbar conjunctivae; assay: Palpebral and bulbar conjunctival hyperemia grading by slit lamp microscope; format: in vivo, human; conditions: day 1, score – = 0, + = 1, 2+ = 2, 3+ = 3; for palpebral conjunctival hyperemia mean ± SD grade score: administration phase 1
Method in brief: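 Conjunctival hyperemia was graded: – no or physiologic findings; + several vasodilatations; 2+ multiple or limbal vasodilatation; 3+ whole conjunctiva. Change from baseline per phase was averaged over both eyes and analysed by marginal model, n = 17–18.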

SMILES | subjects with ADRs (healthy adult men) [%] | subjects with AEs (healthy adult men) [%] | subjects with conjunctival hyperemia as ADR (healthy adult men) [%] | subjects with conjunctival hyperemia as AE (healthy adult men) [%] | pupil diameter after single instillation (healthy volunteers) | effect on pupil (healthy volunteers; healthy volunteers) | morphologic changes in corneal endothelial cells (grade) [1] | time of peak of transient conjunctival hyperemia after instillation [2] [min] | palpebral conjunctival hyperemia mean ± SD grade score ([3]; 15 min post-instillation) | palpebral conjunctival hyperemia mean ± SD grade score ([3]; 1 h post-instillation) | bulbar conjunctival hyperemia mean ± SD grade score ([3]; 1 h post-instillation)
Brc1c(NC2=NCCN2)ccc2nccnc12 [brimonidine, brimonidine tartrate] | 58.8 | 70.6 | 47.1 | 58.8 | significantly decreased | moderate miotic effect | No morphologic changes |  |  |  | 
C[C@H]1CNCCCN1S(=O)(=O)c1cccc2cncc(F)c12 [ripasudil, ripasudil hydrochloride hydrate] | 100.0 | 100.0 | 100.0 | 100.0 | no change in pupil diameter |  | grade 1 or 2 | 5 to 15 | 1.4 ± 0.6 | 0.9 ± 0.7 | 0.9 ± 0.5

Reference: PMC10329961 (Advances in Therapy, 2023)
